Test results reported in publication PMC8934255 (Cell chemical biology, 2021).

Assays:
Avpr2 = test: RT-PCR of Avpr2 expression in IMCD cells in high salt; assay type: cell-based, mouse; details: 5 μM, 500 mOsm/kg, 24 hours
[1] = In vivo pharmacokinetics, plasma clearance in mice; design: species or system mouse
Summary of the method: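 Mice got one dose of test compound formulated at 3mg/mL in PBS with 20% DMSO and 50% PEG-400, given intravenously (5 mg/kg) or orally (15 mg/kg). Blood was drawn at 0.5, 2, 4 and 7 h and plasma isolated by centrifugation. Compound was measured by LC-MS/MS and plasma concentration plotted semi-logarithmically against time.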

Pax proteins = test: Phosphorylation of Pax proteins in cell systems; assay type: cell-based; details: Fig. S2
Pax5 = Pax5 (Homo sapiens, UniProt Q02548); test: PRS4-Luc luciferase reporter assay, Pax5 activation; assay type: cell-based; details: compared with Pax2
Sequence of Pax5 (Q02548 whole entry, species assumed): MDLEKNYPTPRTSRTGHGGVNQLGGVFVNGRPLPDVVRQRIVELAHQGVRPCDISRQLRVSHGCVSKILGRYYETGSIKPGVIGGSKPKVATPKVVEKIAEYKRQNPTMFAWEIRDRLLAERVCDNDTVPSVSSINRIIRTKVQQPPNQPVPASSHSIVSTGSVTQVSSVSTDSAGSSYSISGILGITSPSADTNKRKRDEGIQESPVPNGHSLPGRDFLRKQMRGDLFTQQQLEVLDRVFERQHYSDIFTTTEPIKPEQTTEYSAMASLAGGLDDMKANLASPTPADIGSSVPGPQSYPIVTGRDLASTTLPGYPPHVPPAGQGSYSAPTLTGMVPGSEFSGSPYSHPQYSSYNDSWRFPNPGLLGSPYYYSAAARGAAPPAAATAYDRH

Pax2, Pax8, PTIP = test: Western blot of Pax2, Pax8 and PTIP protein levels in IMCD cells; assay type: cell-based, mouse; details: 5 μM, mIMCD cells
Summary of the method: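 Mouse IMCD cells were cultured 24 h in normal or high-salt medium with DMSO or 5 μM test compound. Lysates were western blotted for Pax2, Pax8 and PTIP.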

UTA1/3 = test: RT-PCR of UTA1/UTA3 mRNA in IMCD cells in high salt; assay type: cell-based, mouse; details: 5 μM, high salt 24 hours
BRE-Luc cells = test: BRE-Luc counter screen; assay type: cell-based, human; details: for Selectivity in PRS4-Luc cells over BRE-Luc cells: 8-point titration, fresh powder, duplicate
Summary of the method: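 Clonal HEK293 cells with an integrated BRE-Luc reporter, kept in DMEM with 10% FBS at 37°C and 5% CO2, were prepared like the PRS4-Luc cells. 6 × 10^3 cells/well (384-well) went onto plates pre-dosed with test compound or DMSO, in 8-point titrations in duplicate from fresh powder. Plates were incubated overnight, then Steady-Glo was added and luminescence read.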

[2] = system: Pax8 binding site at the Slc14a2 promoter; test: ChIP at the Slc14a2 promoter and Pax8 western blot in IMCD cells in high salt; assay type: cell-based, mouse; details: 5 μM, high salt 24 hours
Pax2-positive RCC cells = test: Luciferase ATP; assay type: cell-based, human; details: each concentration tested, 18 hours
HEK293 cells = test: Phospho-histone H3 immunoblot in HEK293 cells lacking Pax2; assay type: cell-based, human; details: increasing concentrations, 24 hours
Summary of the method: (§1)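 Human RCC or SKOV-3 cells (RPMI 1640, 10% FBS) or HEK293 cells (DMEM, 10% FBS) were seeded at 5.0 × 10^4 cells/well and attached overnight. Cells had 24 h of increasing test compound concentrations or DMSO. Lysates were boiled 5 min at 95°C in 2X SDS buffer, separated on 8% or 15% gels, transferred to PVDF at 4°C and probed for phospho-H3 (Ser10), total H3 and β-actin. Significance was by ANOVA with Dunnett's test versus vehicle.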

Pax8 = Pax8 (Homo sapiens, UniProt Q06710); test: PRS4-Luc luciferase reporter assay, Pax8 activation; assay type: cell-based; details: compared with Pax2
Sequence of Pax8 (Q06710 whole entry, species assumed): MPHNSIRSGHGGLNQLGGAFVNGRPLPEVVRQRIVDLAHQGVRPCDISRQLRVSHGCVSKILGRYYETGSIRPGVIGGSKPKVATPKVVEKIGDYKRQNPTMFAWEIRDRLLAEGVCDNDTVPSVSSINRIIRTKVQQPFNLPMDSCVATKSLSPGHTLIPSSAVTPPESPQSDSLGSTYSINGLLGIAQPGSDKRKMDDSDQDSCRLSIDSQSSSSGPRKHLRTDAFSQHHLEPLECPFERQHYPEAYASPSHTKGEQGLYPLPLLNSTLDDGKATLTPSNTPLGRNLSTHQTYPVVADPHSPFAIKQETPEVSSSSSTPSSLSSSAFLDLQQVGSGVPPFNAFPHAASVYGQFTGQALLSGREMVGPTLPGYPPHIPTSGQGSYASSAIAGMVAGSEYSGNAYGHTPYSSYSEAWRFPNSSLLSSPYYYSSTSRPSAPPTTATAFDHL

[3] = Microsomal stability assay with NADPH-fortified mouse liver microsomes; assay type: in vitro ADME; details: for Half-life estimation in mouse liver microsomes: 1 μM compound, NADPH fortified, 5-60 min
Summary of the method: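 1μM test compound was incubated with 200μg pooled mouse liver microsomes in phosphate buffer (3.3mM MgCl2) with 4mg NADPH. Samples taken at 5, 10, 15, 30, 45 and 60 minutes were quenched with cold acetonitrile. After protein precipitation, supernatants were analyzed by LC/MS/MS and percent remaining plotted over time. Verapamil served as the high-clearance control.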

[4] = system: ovarian carcinoma (SKOV-3) cells; test: Phospho-histone H3 immunoblot in Pax2-negative SKOV-3 cells; assay type: cell-based, human; details: each concentration tested, 24 hours, vs vehicle (DMSO)
Summary of the method: as §1

Cdh6 = test: Immunoblot of Cdh6 and Pax2 protein in Pax2-positive RCC; assay type: cell-based, human; details: 24 hours
Summary of the method: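 Pax2-positive human RCC cells grown in RPMI 1640 with 10% FBS were seeded at 5.0 × 10^4 cells/well, attached overnight, then exposed 24 h to increasing test compound concentrations or DMSO. Whole-cell lysates in 2X SDS buffer were run on SDS-PAGE, transferred to PVDF and probed for Cdh6, Pax2 and β-actin with ECL and film detection. Cdh6 densitometry was normalized to β-actin per lane.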

[5] = system: Pax2-negative SKOV-3 cells; test: Luciferase ATP; assay type: cell-based, human; details: only at 15 μM, tenfold the IC50, 18 hours
[6] = system: Pax2 binding site at the AVPR2 promoter; test: ChIP at the AVPR2 promoter in IMCD cells in high salt; assay type: cell-based, mouse; details: 5 μM, high salt 24 hours
Summary of the method: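 Mouse mIMCD3 cells in triplicate were pretreated 4 h with DMSO or 5 μM test compound (per figure legend). They were then kept 24 h in control medium or NaCl-supplemented medium (500 mOsm/kg), with or without compound. Chromatin immunoprecipitation was followed by real-time PCR with primers for the Pax2 binding site at the AVPR2 promoter. Antibodies included PTIP, H3K4me3 and RNA Pol II CTD.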

Pax2 [7] = target: Pax2 (Mus musculus, UniProt P32114); assay type: cell-based; details: for Fold reduction (FR) of luminescence relative to vehicle treated Pax2 transfected PRS4-Luc cells: at 1.56 μM
Sequence of Pax2 (Mus musculus, UniProt P32114) (P32114 1-391 isoform P32114-2): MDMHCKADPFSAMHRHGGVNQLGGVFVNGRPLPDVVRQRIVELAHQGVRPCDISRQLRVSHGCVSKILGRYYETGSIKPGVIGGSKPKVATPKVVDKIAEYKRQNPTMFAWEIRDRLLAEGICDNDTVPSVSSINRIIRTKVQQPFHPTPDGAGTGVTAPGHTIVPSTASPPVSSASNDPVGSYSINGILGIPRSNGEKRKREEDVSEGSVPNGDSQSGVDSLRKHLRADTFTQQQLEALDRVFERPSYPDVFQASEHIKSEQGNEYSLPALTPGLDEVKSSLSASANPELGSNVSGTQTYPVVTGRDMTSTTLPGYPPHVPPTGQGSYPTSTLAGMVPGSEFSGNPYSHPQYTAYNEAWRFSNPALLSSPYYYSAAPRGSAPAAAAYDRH

Pax2 expressing RCC = test: Phospho-histone H3 immunoblot; assay type: cell-based, human; details: 24 hours, vs vehicle
Summary of the method: as §1

Pax2 [8] = details: at 10 μM; ref Grimley et al., 2017; cited from earlier work

| Compound | Increased Avpr2 expression in response to high salt (Avpr2) | Pax2, Pax8, or PTIP protein levels (Pax2, Pax8, PTIP) | Increased UTA1/3 mRNA expression in high salt (UTA1/3) | Selectivity in PRS4-Luc cells over BRE-Luc cells (BRE-Luc cells) | Increased H3K4me3 and PolII binding at the Slc14a2 promoter (ChIP) [2] | Pax8 protein levels or binding to the Slc14a2 promoter [2] | Recruitment of PTIP and the H3K4 methyltransferase complex at the Slc14a2 promoter (ChIP) [2] | Half-life estimation in mouse liver microsomes [3] | Histone H3K4me3 and RNA PolII recruitment at the AVPR2 promoter (ChIP) [6] | Increased Pax2 binding to the Avpr2 promoter in high salt (ChIP) [6] | Recruitment of PTIP at the AVPR2 promoter (ChIP) [6] | Fold reduction (FR) of luminescence relative to vehicle treated Pax2 transfected PRS4-Luc cells (Pax2 [7]) | further results |
| --- | --- | --- | --- | --- | --- | --- | --- | --- | --- | --- | --- | --- | --- |
| Cc1ccc(C)c(N2CCN(c3c(C)c(C)nc4ncnn34)CC2)c1 [BG-1] | significantly inhibited | did not affect | significantly inhibited | selective activity | prevent | no effect | inhibit | 7.89 min | prevented | no effect | inhibited | 0.58 | Stability in vivo, rank among the three compounds ([1]; IV 5 mg/kg or PO 15 mg/kg, plasma 0.5-7 h): most stable compound in vivo; Rate of plasma clearance compared to the other two compounds ([1]; intravenous 5 mg/kg single dose): lowest rate of clearance; Effect on the phosphorylation of Pax proteins (Pax proteins): could not determine any discernible effects; Inhibition of Pax5 activation of the PRS4-Luc reporter (Pax5): similarly inhibited; Percentage of viable cells (ATP luminescence) (Pax2-positive RCC cells): significantly and dose-dependently lowered; pHH3 levels (HEK293 cells): did not significantly change; Inhibition of Pax8 activation of the PRS4-Luc reporter (Pax8): similarly inhibited; pHH3 levels [4]: no significant change; Cdh6 protein levels (Cdh6; 1.5 μM): significant reduction; Pax2 protein levels (Cdh6; 1.5 μM): no effect; Pax2 protein levels (Cdh6; 15 μM): also reduced; Metabolically active cells (ATP luminescence) [5]: significant drop; Change of IC50 of BG1 in combination with EG1 (Pax2 [7]; fixed 10 μM EG1, Prs4-Luc reporter cells, Fig. S3): reduce the IC50; pHH3 levels (Pax2 expressing RCC; 1.5 μM): significant reduction; pHH3 levels (Pax2 expressing RCC; 15 μM): significant reduction |
| Cc1nc2ncnn2c(N2CCN(c3ccc(Cl)cc3)CC2)c1C [BG-2] | significantly inhibited | did not affect | significantly inhibited | selective activity | prevent | no effect | inhibit | 46.24 min | prevented | no effect | inhibited | 0.78 | Stability in vitro, rank among the three compounds ([3]; mouse liver microsomes): most stable in vitro |
| CCc1c(C)nc2ncnn2c1Nc1ccc(Cl)cc1 [BG-3] |  |  |  | selective activity |  |  |  | 25.39 min |  |  |  | 0.82 | Signs of cytotoxicity in counter screen (BRE-Luc cells; PRS4-Luc and BRE-Luc cells, up to 50 μM): did not indicate signs of cytotoxicity |
| COc1ccccc1C(=O)Nc1ccc(C(=O)Nc2ccccc2C(=O)O)cc1 [EG1] |  |  |  |  |  |  |  |  |  |  |  |  | Maximal inhibition of Pax2 (Pax2 [8]): approximately 50% |
